According to ChEMBL document CHEMBL1134845, “Syntheses and biological activities of a novel group of steroidal derived inhibitors for human Cdc25A protein phosphatase” (J Med Chem, 2001):

Legend:
[1] = system: SN12C; assay: Growth inhibitory activity was determined against SN12C cancer cell line of Renal cancer; type: functional; details: Homo sapiens
In short: (§1)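 NCI 60 human tumour cell line screen run at the National Cancer Institute. Cell growth and viability read with the protein stain sulforhodamine B, which binds basic amino acids of cells left attached after washing. […] MG MID is the mean GI50 calculated over all panels.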

[2] = system: SF-268; assay: Growth inhibitory activity was determined against SF-268 cancer cell line of CNS cancer; type: functional; details: Homo sapiens; in short: as §1
[3] = system: BT-549 (Homo sapiens); assay: Growth inhibitory activity was determined against BT-549 cancer cell line of Breast cancer; details: Homo sapiens, BT-549
[4] = system: T47D; assay: Growth inhibitory activity was determined against T-47D cancer cell line of Breast cancer; type: functional, Homo sapiens; details: Homo sapiens, T47D; in short: as §1
[5] = system: COLO 205; assay: Growth inhibitory activity was determined against COLO 205 cancer cell line colon cancer; type: functional, Homo sapiens; details: Homo sapiens, COLO 205; in short: as §1
[6] = system: UO-31; assay: Growth inhibitory activity was determined against UO-31 cancer cell line of Renal cancer; type: functional; details: Homo sapiens; in short: as §1
[7] = system: SF-539; assay: Growth inhibitory activity was determined against SF-539 cancer cell line of CNS cancer; type: functional; details: Homo sapiens; in short: as §1
[8] = system: HT-29; assay: Inhibition of colon cancer in HT-29 cancer cell lines; type: functional; details: Homo sapiens
In short: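 Soft agar clonogenic assay of anchorage-independent growth, using HT-29 colon and A549 lung adenocarcinoma cells. The value is the compound concentration that cut colony number to 50% of control.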

[9] = system: NCI-H522; assay: Growth inhibitory activity was determined against NCI-H522 cancer cell line of non-small cell lung cancer; type: functional; details: Homo sapiens; in short: as §1
[10] = system: 786-0; assay: Growth inhibitory activity was determined against 786-0 cancer cell line of Renal cancer; type: functional; details: Homo sapiens; in short: as §1
[11] = system: NCI-H23; assay: Growth inhibitory activity was determined against NCI-H23 cancer cell line of non-small cell lung cancer; type: functional, Homo sapiens; details: Homo sapiens, NCI-H23; in short: as §1
[12] = system: U-251; assay: Growth inhibitory activity was determined against U-251 cancer cell line of CNS cancer; type: functional; details: Homo sapiens; in short: as §1
[13] = system: PC-3; assay: Growth inhibitory activity was determined against PC-3 cancer cell line of Prostate cancer; type: functional; details: Homo sapiens; in short: as §1
[14] = system: OVCAR-3; assay: Growth inhibitory activity was determined against OVCAR-3 cancer cell line of Ovarian cancer; type: functional; details: Homo sapiens; in short: as §1
[15] = system: SK-MEL-5; assay: Growth inhibitory activity was determined against SK-MEL-5 cancer cell line of melanoma; type: functional, Homo sapiens; details: Homo sapiens, SK-MEL-5; in short: as §1
[16] = system: A549; assay: Growth inhibitory activity was determined against A549/ATCC cancer cell line of non-small cell lung cancer; type: functional, Homo sapiens; details: Homo sapiens, A549; in short: as §1
[17] = system: HCC 2998; assay: Growth inhibitory activity was determined against HCC2998 cancer cell line colon cancer; type: functional, Homo sapiens; details: Homo sapiens, HCC 2998; in short: as §1
[18] = system: LOX IMVI; assay: Growth inhibitory activity was determined against LOX IMVI cancer cell line of melanoma; type: functional, Homo sapiens; details: Homo sapiens, LOX IMVI; in short: as §1
[19] = system: OVCAR-8; assay: Growth inhibitory activity was determined against OVCAR-8 cancer cell line of Ovarian cancer; type: functional; details: Homo sapiens; in short: as §1
[20] = target: T1, M-phase inducer phosphatase 1 (Homo sapiens) (UniProt P30304); assay: (§2) Inhibitory activity tested against cell division cycle 25A (assay using fluorescein diphosphate (FDP) as substrate); details: for inhibition: concentration not given here
T1 sequence (whole entry): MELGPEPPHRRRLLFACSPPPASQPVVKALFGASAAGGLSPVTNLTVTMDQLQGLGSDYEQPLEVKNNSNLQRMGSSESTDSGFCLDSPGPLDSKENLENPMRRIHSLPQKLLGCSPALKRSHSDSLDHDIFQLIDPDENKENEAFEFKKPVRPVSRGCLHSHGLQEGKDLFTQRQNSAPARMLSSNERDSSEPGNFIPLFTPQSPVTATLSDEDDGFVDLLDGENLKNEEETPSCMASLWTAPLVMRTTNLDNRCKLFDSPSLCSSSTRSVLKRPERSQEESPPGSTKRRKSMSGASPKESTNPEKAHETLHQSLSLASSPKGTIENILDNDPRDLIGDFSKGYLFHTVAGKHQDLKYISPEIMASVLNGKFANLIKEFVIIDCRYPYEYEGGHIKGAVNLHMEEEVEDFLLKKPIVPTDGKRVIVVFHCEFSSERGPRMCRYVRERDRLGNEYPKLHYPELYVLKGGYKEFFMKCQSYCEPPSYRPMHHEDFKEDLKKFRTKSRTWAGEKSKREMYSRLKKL
In short: (§3)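 Recombinant human GST-Cdc25A fusion protein, each batch calibrated so that FDP was dephosphorylated linearly over 20 min. Fluorescein diphosphate was the substrate. Reactions ran 15 min at 25 °C in the dark and were stopped with sodium orthovanadate. Fluorescein monophosphate was read at 485 nm excitation and 530 nm emission. IC50 came from at least two independent runs, each in triplicate.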

[21] = system: UO-31; assay: Growth inhibitory activity was determined against UO-31 cancer cell line of renal cancer; type: functional; details: Homo sapiens; in short: as §1
[22] = system: HT-29; assay: Growth inhibitory activity was determined against HT-29 cancer cell line colon cancer; type: functional, Homo sapiens; details: Homo sapiens, HT-29; in short: as §1
[23] = system: 786-0; assay: Growth inhibitory activity was determined against 786-0 cancer cell line of renal cancer; type: functional; details: Homo sapiens; in short: as §1
[24] = target: Receptor-type tyrosine-protein phosphatase C, CD45 (Homo sapiens) (UniProt P08575); assay: Inhibitory activity tested against human CD45 receptor-type tyrosine-protein phosphatase C
Chain of Receptor-type tyrosine-protein phosphatase C, CD45 (Homo sapiens) (P08575 whole entry, looked up): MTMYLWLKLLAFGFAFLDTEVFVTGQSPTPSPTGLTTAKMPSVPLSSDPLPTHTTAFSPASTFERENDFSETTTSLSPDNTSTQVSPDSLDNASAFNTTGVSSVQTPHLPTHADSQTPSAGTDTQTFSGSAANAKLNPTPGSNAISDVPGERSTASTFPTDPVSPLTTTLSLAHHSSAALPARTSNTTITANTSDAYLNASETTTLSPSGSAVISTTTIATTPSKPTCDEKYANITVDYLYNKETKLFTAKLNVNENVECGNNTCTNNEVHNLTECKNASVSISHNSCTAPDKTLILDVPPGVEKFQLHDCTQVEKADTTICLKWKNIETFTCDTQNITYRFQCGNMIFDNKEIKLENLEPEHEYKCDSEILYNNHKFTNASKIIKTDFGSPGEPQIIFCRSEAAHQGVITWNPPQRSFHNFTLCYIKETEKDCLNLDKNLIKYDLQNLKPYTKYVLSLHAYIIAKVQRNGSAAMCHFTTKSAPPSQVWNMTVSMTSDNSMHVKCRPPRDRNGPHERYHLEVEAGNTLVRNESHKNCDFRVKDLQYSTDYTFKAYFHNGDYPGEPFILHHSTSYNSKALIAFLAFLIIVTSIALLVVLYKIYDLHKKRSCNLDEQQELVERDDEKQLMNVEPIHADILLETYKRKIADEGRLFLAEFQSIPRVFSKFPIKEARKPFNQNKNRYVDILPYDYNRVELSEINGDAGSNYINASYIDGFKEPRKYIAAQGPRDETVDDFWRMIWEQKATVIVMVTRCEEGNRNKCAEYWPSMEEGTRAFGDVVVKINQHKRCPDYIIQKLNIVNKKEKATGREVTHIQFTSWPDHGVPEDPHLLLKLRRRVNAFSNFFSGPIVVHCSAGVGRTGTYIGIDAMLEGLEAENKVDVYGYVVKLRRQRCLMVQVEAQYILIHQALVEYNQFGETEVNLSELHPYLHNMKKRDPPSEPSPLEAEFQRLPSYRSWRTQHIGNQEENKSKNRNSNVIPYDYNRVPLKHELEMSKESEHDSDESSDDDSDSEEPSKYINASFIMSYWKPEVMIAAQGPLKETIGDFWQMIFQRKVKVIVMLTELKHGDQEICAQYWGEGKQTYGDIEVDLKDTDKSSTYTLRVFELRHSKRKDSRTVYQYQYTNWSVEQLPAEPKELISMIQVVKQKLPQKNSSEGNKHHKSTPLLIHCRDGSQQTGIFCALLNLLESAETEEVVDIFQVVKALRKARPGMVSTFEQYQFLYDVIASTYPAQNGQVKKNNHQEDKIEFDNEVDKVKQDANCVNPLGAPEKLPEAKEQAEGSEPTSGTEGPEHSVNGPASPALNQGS

[25] = target: T1, M-phase inducer phosphatase 1 (Homo sapiens); assay: (§4) Inhibitory activity tested against cell division cycle 25A (assay using p-nitro phenyl phosphate (pNPP) as substrate)
[26] = system: NCI/ADR-RES; assay: Growth inhibitory activity was determined against NCI/ADR-RES cancer cell line of Breast cancer; type: functional, Homo sapiens; details: Homo sapiens, NCI/ADR-RES; in short: as §1
[27] = system: SN12C; assay: Growth inhibitory activity was determined against SN12C cancer cell line of renal cancer; type: functional; details: Homo sapiens; in short: as §1
[28] = system: OVCAR-8; assay: Growth inhibitory activity was determined against OVCAR-8 cancer cell lines of Ovarian cancer; type: functional; details: Homo sapiens; in short: as §1
[29] = system: OVCAR-3; assay: Growth inhibitory activity was determined against OVCAR-3 cancer cell lines of Ovarian cancer; type: functional; details: Homo sapiens; in short: as §1
[30] = target: Receptor-type tyrosine-protein phosphatase C, CD45 (Homo sapiens) (UniProt P08575); assay: Inhibitory activity tested against human CD45 (receptor-type tyrosine-protein phosphatase C)
[31] = target: T2, M-phase inducer phosphatase 1 (Homo sapiens, UniProt P30304); assay: as §4
T2 sequence (P30304 whole entry): T1 sequence (whole entry)

[32] = target: T2, M-phase inducer phosphatase 1; assay: as §2
In short: as §3, with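 “orthovanadate.” for “orthovanadate. Fluorescein monophosphate was read at 485 nm excitation and 530 nm emission.”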

GI50 [3]	GI50 [4]	GI50 [5]	GI50 [9]	GI50 [11]	GI50 [12]	GI50 [13]	GI50 [14]	GI50 [15]	GI50 [16]	GI50 [17]	GI50 [19]	inhibition [20]	GI50 [22]	GI50 [23]	Structure (SMILES)	GI50 [2]	GI50 [7]	GI50 [18]	GI50 [21]	GI50 [26]	other results
5.89 µM	4.92 µM	4.75 µM	> 25 µM	5.63 µM	5.04 µM	5.51 µM	4.73 µM	5.1 µM	5.51 µM	4.71 µM	5.19 µM				CC(C)CCC[C@@H](C)[C@H]1CC[C@H]2[C@@H]3CC(=O)O[C@](C)(CCCCC#N)[C@H]3CC[C@]12C	> 25 µM	5.17 µM	5.35 µM			GI50 [1]: 4.38 µM; GI50 [6]: 0.47 µM; GI50 [8]: 4.05 µM; GI50 [10]: 4.3 µM
												16%			CC(C)CCC[C@@H](C)[C@H]1CC[C@H]2[C@@H]3CC[C@H]4CC(NCCCC(=O)O)CC[C@]4(C)[C@H]3CC[C@]12C (some centres undefined)						
												19%			CC(C)CCC[C@@H](C)[C@H]1CC[C@H]2[C@@H]3CC[C@H]4C[C@@H](O/C(S)=N\c5cccc6ccccc56)CC[C@]4(C)[C@H]3CC[C@]12C						
5.62 µM	8.39 µM	5.1 µM		5.12 µM	6.49 µM	7.36 µM	6.64 µM	5.98 µM	5.21 µM	6.33 µM	4.78 µM		7.77 µM	11.5 µM	C=C(CCCCC#N)[C@H]1CC[C@]2(C)[C@@H]([C@H](C)CCCC(C)C)CC[C@H]2[C@@H]1CC(=O)O		4.5 µM	4.92 µM	9.41 µM	5.66 µM	IC50 [24]: 12.2 µM; IC50 [25]: 8.3 µM; IC50 [20]: 2.2 µM; GI50 [27]: 6.9 µM
4.19 µM	7.3 µM	6.13 µM	> 25 µM	4.92 µM	6.28 µM	7.21 µM		9.69 µM	8.3 µM	4.43 µM			7.76 µM	8.44 µM	CC(C)CCC[C@@H](C)[C@H]1CC[C@H]2[C@@H]3CC(=O)O[C@](C)(CCCCC(=O)O)[C@H]3CC[C@]12C	> 25 µM	14.6 µM		11 µM	5.55 µM	GI50 [28]: 5.13 µM; GI50 [29]: 5.78 µM; IC50 [30]: > 100 µM; IC50 [31]: 11.6 µM; IC50 [32]: 5.1 µM; GI50 [27]: 8.3 µM
